Assay outcomes as filed in PubChem.
A selection: hits, their analogues and other compounds. The true share with any hit is near 4.9%.
STAT1 blocker: inhibitors of IFN-gamma induced STAT1 signaling. NIH 3T3 STAT1-luciferase reporter, luminescence. inhibition, % at 5.5 µM. actives 0.35% (n = 200,000). AID 920;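 active = inhibition above a set limit, the mean inhibition across all tested compounds plus 3 SD, cut at about 34% in these data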;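 also: 0% = IFN-gamma with DMSO and 100% = IFN-gamma with 300 µM nifuroxazide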
STAT3 act: activators of IL-6 induced STAT3 signaling | U3A cells, IL-6 STAT3-luciferase reporter, luminescence; 100% = signal with IL-6 EC80 alone | activation (% of control), % at 5.6 µM | actives 0.91% (n = 190,000);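 active = activation above the screen-wide mean of compound activation plus 3 SD, cut at about 130% in these data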;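 also: 0% = background luminescence of wells with medium and substrate only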
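Material: STAT3-luciferase reporter U3A cells. Controls: IL-6-treated wells, 100% activation. Read-out: % activation versus median of IL-6-stimulated wells. Probe or stimulus: IL-6 stimulus at 33 ng/mL final. Timing: compound 1 h, then IL-6 6 h at 37 °C. Signal: reporter luminescence signal.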
APP 5'UTR act: APP 5'UTR luciferase reporter activation. activation, % at 2 µM. SH-SY5Y APP 5'UTR luciferase reporter, luminescence; zero percent = DMSO vehicle wells. actives 1% (n = 190,000);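 active = activation above a set limit, based on mean plus 3 SD of controls, cut at about 140% in these data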
STAT1 act: activators of IFN-gamma induced STAT1 signaling; AID 932; actives 2.6% (n = 200,000); NIH 3T3 STAT1-luciferase reporter, luminescence; 100% = IFN-gamma alone, no compound; activation (% of control), % at 5.5 µM;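 active = activation above the screen-wide mean activation plus 3 SD, cut at about 130% in these data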;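 also: raw ratio to IFN-gamma control signal so 100% means no change and 0% no light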
STAT3 inh: reduces IL-6 driven STAT3 reporter signal; U3A cells, IL-6 STAT3-luciferase reporter, luminescence; host cell line lacks STAT1; inhibition, % at 5.5 µM; actives 0.89% (n = 190,000);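 active = inhibition above the mean inhibition across all screened compounds plus 3 SD, cut at about 44% in these data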;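 also: 0% = DMSO only wells and 100% = 100 µM nifuroxazide control wells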
NF-kB neuron act: compounds increasing NF-kB expression in human neuronal cells; NF-kB reporter expression; stronger effect = higher value; AID 1239; actives 1.6% (n = 190,000); fold change at 12.5 µM; in the data active = fold change above about 3.3
Active calls of the source: *.

SMILES | STAT1 blocker | STAT3 act | APP 5'UTR act | STAT1 act | STAT3 inh | NF-kB neuron act
COc1ccccc1C(=O)NNC(=O)c1cccc(Cl)c1 | -31.4 | 83.9 | 141.7* | 127.2 | 22.7 | 3.62*
COc1ccc(-c2nnc3n(CCc4ccccc4)c(=O)c4ccccc4n23)c(OC)c1 | -4.6 | 92.8 | 9.7 | 104.2 | 3.8 | 1.07
COc1ccc(NC(=O)Nc2ccc(Br)c(C)c2)cc1 | -48.7 | 102.6 | 61.2 | 145.2* | 6.5 | 1.5
O=C(CSc1nnc(-c2csc3c2CCCC3)o1)Nc1ccccc1 | -41.9 | 103.8 | 202.7* | 138.0* | 4.2 | 3.4*
Fc1ccc(NC(=S)NCc2cccs2)cc1 | -0.1 | 99.2 | -2.8 | 100.1 | -1.6 | 1.15
O=C(O)c1ccc(N=NN2CCCCC2)cc1 | -39.7 | 97.6 | 56.8 | 134.6* | 5.2 | 1.89
COc1ccc(/C(C)=N/Nc2cccc(C(=O)O)c2)cc1OC | -8.9 | 111.5 | 217.2* | 106.8 | -5.2 | 1.08
Cc1ccc(C2=NN(S(C)(=O)=O)C(c3cccs3)C2)cc1 (configuration not stated) | -32.1 | 117.0 | 71.7 | 128.6* | -18.2 | 3.84*
O=c1oc2cc(Br)ccc2n1CSC1=NCCS1 | 1.7 | 112.2 | 22.9 | 98.5 | -8.7 | 7.66*
O=C1N/C(=C/c2ccc(N3CCOCC3)o2)C(=O)N1c1ccccc1 | -0.5 | 89.7 | -54.0 | 100.4 | 14.8 | 6.25*
CCC(=O)Nc1ccccc1C(=O)OCC(=O)c1ccccc1 | -41.0 | 95.9 | 75.8 | 137.5* | 10.9 | 2.17
Cc1ccc(-c2noc(-c3ccccc3F)n2)cc1 | -34.5 | 98.3 | 173.8* | 132.1* | 10.9 | 5.98*
COc1ccc(C(C)=O)c2c1OCCO2 | -7.6 | 108.8 | 2.4 | 107.0 | -3.8 | 1.07
CCC(CC)C1=NN2C(=N)/C(=C\c3cc(C)n(-c4cccc(C)c4)c3C)C(=O)N=C2S1 | 0.8 | 105.9 | -13.8 | 99.3 | -9.8 | 0.95
CC(=O)Nc1cccc(C(=O)N/N=C/c2ccc(C)o2)c1 | 4.0 | 95.2 | 6.6 | 94.6 | 7.9 | 1.19
Cc1ccc(Nc2cc(-n3cccn3)ncn2)c(C)c1 | -45.1 | 103.3 | 127.5 | 141.3* | -3.7 | 3.47*
O=[N+]([O-])c1cccnc1N/N=C/c1ccccc1O | -34.0 | 93.2 | -8.3 | 130.0* | 9.4 | 1.84
Cc1nnc(SCC(=O)NC(=O)NCCC(C)C)s1 | 9.2 | 103.3 | 19.4 | 92.9 | 1.2 | 1
O=C(NC(=S)Nc1ccc(S(=O)(=O)Nc2ncccn2)cc1)c1ccc(Br)cc1 | -2.4 | 97.5 | 7.8 | 100.9 | 8.2 | 1.04
COCC1CCCN(Cc2cn(-c3ccccc3F)nc2-c2cc(C)sc2C)C1 (configuration not stated) | 1.5 | 104.9 | 2.5 | 97.2 | -1.2 | 1.11
O=C(c1ccccc1[N+](=O)[O-])n1cnc2ccccc21 | -2.4 | 91.2 | 14.6 | 102.8 | 12.4 | 0.9
O=C1CSC(c2ccc(F)cc2)N1c1nnc(C23CC4CC(CC(C4)C2)C3)s1 (configuration not stated) | 3.2 | 100.5 | -5.9 | 97.1 | -2.3 | 1
COc1ccc(OC)c(CC(NC(C)=O)C(=O)NC2CCN(c3nc(OC)nc(OC)n3)CC2)c1 (configuration not stated) | 2.6 | 94.9 | 2.7 | 94.7 | 10.7 | 1.02
CSc1ccc(/C=N/Nc2ccc(Cl)c(C(=O)O)c2)cc1 | -6.6 | 104.8 | 139.1* | 106.9 | -5.3 | 12.3*
CNc1ncc(C(=O)c2ccc(F)cc2)s1 | -29.4 | 107.4 | 39.0 | 127.6 | -9.5 | 2
Cc1sc(NC(=O)c2ccco2)c(C(c2cccnc2)N2CCN(CCO)CC2)c1C (configuration not stated) | -8.1 | 95.7 | 4.3 | 105.7 | 14.8 | 0.85
COc1cc(SC)ccc1C(=O)Nc1ccon1 | -22.1 | 88.9 | 48.4 | 120.5 | 17.5 | 2.09
COc1ccc(-n2nc([N+](=O)[O-])c(=NCc3cccnc3)n2O)cc1 | -54.8 | 102.6 | 48.0 | 148.8* | -5.5 | 2.7
CCN(CC(=O)Nc1ccc(N2CCOCC2)cc1)CC(=O)NC(C)(C)C | -5.6 | 104.3 | 11.6 | 103.0 | 0.9 | 1.03
